Results published in ChEMBL document CHEMBL4368903, “Identification of GSK3186899/DDD853651 as a Preclinical Development Candidate for the Treatment of Visceral Leishmaniasis” (J Med Chem, 2019).
≈ marks a conversion by molar mass, not a printed value.

Experiments:
[1] = Intrinsic clearance in CD1 mouse liver microsomes at 0.5 uM after 3 to 30 mins in presence of NADPH by UPLC-MS/MS analysis; type: ADME, Microsome
Outline: (§1)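 0.5 μM compound with female CD1 mouse or human liver microsomes, started with excess NADPH in 50 mM potassium phosphate pH 7.4. Aliquots at 0, 3, 6, 9, 15 and 30 min quenched in acetonitrile with internal standard. UPLC-MS/MS; rate constant from exponential decay of compound/IS ratio. Verapamil as positive control.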

Leishmania donovani [2] = assay: Antileishmanial activity against Leishmania donovani LV9 amastigotes infected in BALB/c mouse assessed as suppression of parasite load within liver at 50 mg/kg, po administered bid for 5 days relative to control; type: functional
Outline: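 Female BALB/c mice, 5 per group, infected i.v. with about 2×10^7 L. donovani LV9 amastigotes harvested from infected hamster spleen. Oral dosing starts day 7 post-infection, in 0.5% HPMC/0.4% Tween 80/0.5% benzyl alcohol, or 10% DMSO/60% PEG400/30% water for the 5-day 50 mg/kg regimen. Dosing solutions made fresh daily. Killed day 14 (5-day) or 19 (10-day). Liver smears give LDU (amastigotes/500 nucleated cells × organ weight). Mean LDU compared with vehicle control gives % suppression.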

[3] = Permeability of the compound by artificial membrane permeability assay; type: ADME; conditions: PAMPA; read-out: permeability
[4] = Kinetic aqueous solubility of the compound in phosphate buffer at pH 7.4 by CLND assay; type: physicochemical; conditions: phosphate buffer, read-out: Kinetic_solubility
Outline: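 From 10 mM DMSO stock diluted 1:20 into pH 7.4 PBS, equilibrated 1 h at RT, filtered. Filtrate quantified by calibrated flow-injection CLND. Dynamic range 1–500 μM.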

[5] = Volume of distribution at steady state in BALB/c mouse at 10 mg/kg, po measured up to 24 hrs by UPLC-MS/MS analysis; type: ADME, organism-based; conditions: in vivo
Outline: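 Female Balb/c mice (n = 3) were dosed in 10% (v/v) DMSO, 60% PEG 400 and 30% deionized water. Compound in blood was quantified by UPLC-MS/MS, and parameters were derived from the mean blood concentration–time curve.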

Leishmania donovani [6] = assay: Antileishmanial activity against Leishmania donovani […] in human THP1 cells by intramacrophage assay; type: functional, organism-based; conditions: Leishmania donovani, THP-1
[7] = Cmax in BALB/c mouse at 10 mg/kg, po measured up to 24 hrs by UPLC-MS/MS analysis; type: ADME, organism-based; design: dose 10 mg/kg, route oral; conditions: in vivo
Outline: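 Single oral dose to female Balb/c mice (n=3) in 10% DMSO/60% PEG400/30% water. Blood sampled at 0.08–24 h and mixed with two volumes of water. Compound quantified by UPLC-MS/MS. Parameters taken from the mean blood concentration–time curve.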

[8] = Oral bioavailability in BALB/c mouse at 10 mg/kg measured up to 24 hrs by UPLC-MS/MS analysis; type: ADME, organism-based; conditions: in vivo
[9] = Fraction unbound in CD1 mouse plasma at 10 ug/ml after 15 mins by UPLC-MS/MS analysis; type: ADME, cell-free
HepG2 = assay: Cytotoxicity against human HepG2 cells; type: cell-based
[10] = Blood clearance in BALB/c mouse at 10 mg/kg, […] measured up to 24 hrs by UPLC-MS/MS analysis; type: ADME, organism-based; conditions: whole blood
[11] = AUClast in BALB/c mouse at 10 mg/kg, po measured up to 24 hrs by UPLC-MS/MS analysis; type: ADME, organism-based; design: time < 24 hr, dose 10 mg/kg, route oral; conditions: in vivo
Outline: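 Female Balb/c mice (n=3) dosed orally in 10% (v/v) DMSO, 60% PEG 400, 30% deionized water. AUC0–last (to last measurement) derived from the mean blood concentration–time curve.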

[12] = Dissociation constant, pKa of the compound by UV-spectroscopy; type: physicochemical
Outline: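 Sirius T3 acid–base titration with UV read-out: 5 μL of 10 mM sample, absorbance over 54 pH values in about 5 min. Methanol cosolvent with Yasuda–Shedlovsky extrapolation used when precipitation occurred.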

[13] = Fraction unbound in human plasma at 10 ug/ml after 15 mins by UPLC-MS/MS analysis; type: ADME, cell-free
[14] = Intrinsic clearance in human liver microsomes at 0.5 uM after 3 to 30 mins in presence of NADPH by UPLC-MS/MS analysis; type: ADME, Microsome; outline: as §1
THP-1 = assay: Cytotoxicity against human THP1 cells; type: cell-based
[15] = Solubility of compound in fasted simulated intestinal fluid at 1 mg after 4 hrs by HPLC-UV analysis; type: physicochemical; conditions: fasted simulated intestinal fluid
Outline: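 1 mg solid shaken in 1 mL FaSSIF (3 mM sodium taurocholate, 0.75 mM lecithin, phosphate buffer pH 6.5) at 900 rpm for 4 h at room temperature, then filtered. Supernatant quantified by HPLC-UV against single-point DMSO calibration. Range 1–1000 μg/mL.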

O=S(=O)(CCC(F)(F)F)N[C@H]1CC[C@H](Nc2ncc3c(-c4ccccn4)n[nH]c3n2)CC1
CLH [1]: 0.6 mL/min/g | Activity (Leishmania donovani [2]): 85% | Papp [3]: 44 ×10⁻⁶ cm/s | solubility kinetic [4]: 8 µM (≈ 3.76 µg/mL) | Vdss [5]: 0.9 L/kg | EC50 (Leishmania donovani [6]): 0.501 µM | Cmax [7]: 1910 ng/mL | bioavailability [8]: 44% | fraction unbound at 0.25 h, 10 ug/ml [9]: 0.13 | EC50 (HepG2): > 100 µM | CL/F [10]: 4 mL/min/kg | AUC(0-t) at 24 h [11]: 17400 ng·h/mL | pKa [12]: 3.2 | fraction unbound at 0.25 h, 10 ug/ml [13]: 0.08 | CLH [14]: < 0.5 mL/min/g | EC50 (THP-1): 50.1 µM | solubility at 4 h [15]: < 1 µg/mL
